According to ChEMBL document CHEMBL1132354, “Novel antidiabetic and hypolipidemic agents. 5. Hydroxyl versus benzyloxy containing chroman derivatives” (J Med Chem, 1999):

Assays:
[1] = biological target: T1, Peroxisome proliferator-activated receptor alpha (Homo sapiens) (UniProt Q07869); assay: Fold activation against Peroxisome proliferator activated receptor alpha (50 uM)
T1 sequence (whole entry): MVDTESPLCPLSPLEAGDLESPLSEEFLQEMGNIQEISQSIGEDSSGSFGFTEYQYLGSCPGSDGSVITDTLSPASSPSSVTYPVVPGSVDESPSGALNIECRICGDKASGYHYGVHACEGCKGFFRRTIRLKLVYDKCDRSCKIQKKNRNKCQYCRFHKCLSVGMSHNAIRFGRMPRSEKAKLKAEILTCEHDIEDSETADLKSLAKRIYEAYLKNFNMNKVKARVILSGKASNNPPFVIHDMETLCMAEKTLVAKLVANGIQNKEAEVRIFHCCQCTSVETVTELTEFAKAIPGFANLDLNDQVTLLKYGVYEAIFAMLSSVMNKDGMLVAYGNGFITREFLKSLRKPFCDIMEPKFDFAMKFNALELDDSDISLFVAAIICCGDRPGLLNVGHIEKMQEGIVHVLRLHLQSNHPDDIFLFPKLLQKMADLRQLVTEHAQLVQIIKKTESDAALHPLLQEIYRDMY
How it was run: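 GAL4 fusion of human PPARα LBD (aa 167–468) with a GAL4-response-element luciferase reporter, transiently transfected into HEK-293 cells. Cells kept in DMEM with 10% delipidated serum, seeded 43 h post-transfection, then treated at 50 μM. DMSO (1:1000) served as blank. Luciferase read as fold activation over untreated cells. Mean of three to four experiments.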

Rattus norvegicus [2] = assay: (§1) The AUC(0-infinitive) value in female wistar rat at 100 mg/kg, p.o. dose; assay type: ADME, organism-based; set-up: time infinity, dose 100 mg/kg, route oral; unit not given here; settings: in vivo, po
How it was run: (§2)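 Wistar rats, 200–225 g, fasted 12 h with free access to water and fed 3 h after dosing. Single dose of 100 mg/kg p.o. given as a 0.5% CMC suspension. Retro-orbital blood, 0.4 mL, taken into heparinized tubes at several time points. Plasma drug measured by HPLC with fluorescence detection on a C18 column. Parameters from noncompartmental analysis, AUC by trapezoidal rule. Four rats per group, mean ± SD.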

[3] = The Kel value in female wistar rat at 100 mg/kg, p.o. dose; assay type: ADME, organism-based; set-up: dose 100 mg/kg, route oral; settings: in vivo, po; how it was run: as §2
Rattus norvegicus [4] = assay: The AUC(0-infinitive) value in male wistar rat at 100 mg/kg, p.o. dose; assay type: ADME, organism-based; set-up: time infinity, dose 100 mg/kg, route oral; settings: in vivo, po; how it was run: as §2
Mus musculus [5] = assay: The compound was tested for percent reduction in plasma glucose after 6 days of treatment at a dose of 100 mg/kg/day in mice; assay type: functional
How it was run: (§3)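 Male C57BL/KsJ-db/db mice, 8 weeks old, chow ad libitum, grouped by similar starting plasma glucose (n = 4–6 per group). Dosed orally by gavage in 0.5% CMC vehicle (10 mL/kg) daily for 6 days. Retro-orbital blood taken 1 h post-dose on days 0 and 6. Plasma glucose and triglyceride measured with kits. % reduction = {1−[(TT/OT)/(TC/OC)]}×100 versus vehicle controls, mean ± SE.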

[6] = The Cmax value in male wistar rat at 100 mg/kg, p.o. dose; assay type: ADME, organism-based; set-up: dose 100 mg/kg, route oral; settings: in vivo, po; how it was run: as §2
[7] = The half life value in male wistar rat at 100 mg/kg, p.o. dose; assay type: ADME, organism-based; set-up: dose 100 mg/kg, route oral; settings: in vivo, po; how it was run: as §2
Rattus norvegicus [8] = assay: (§4) The AUC(0-t)value in female wistar rat at 100 mg/kg, p.o. dose; assay type: ADME, organism-based; set-up: dose 100 mg/kg, route oral; unit not given here; settings: in vivo, po; how it was run: as §2
Rattus norvegicus [9] = assay: The AUC(0-t)value in male wistar rat at 100 mg/kg, p.o. dose; assay type: ADME, organism-based; set-up: dose 100 mg/kg, route oral; settings: in vivo, po; how it was run: as §2
[10] = The Cmax value in female wistar rat at 100 mg/kg, p.o. dose; assay type: ADME, organism-based; set-up: dose 100 mg/kg, route oral; settings: in vivo, po; how it was run: as §2
[11] = The Tmax value in female wistar rat at 100 mg/kg, p.o. dose; assay type: ADME, organism-based; set-up: dose 100 mg/kg, route oral; settings: in vivo, po; how it was run: as §2
Mus musculus [12] = assay: The compound was tested for percent reduction in plasma triglyceride after 6 days of treatment at a dose of 100 mg/kg/day in mice; assay type: functional; how it was run: as §3
[13] = The Tmax value in male wistar rat at 100 mg/kg, p.o. dose; assay type: ADME, organism-based; set-up: dose 100 mg/kg, route oral; settings: in vivo, po; how it was run: as §2
[14] = The Kel value in male wistar rat at 100 mg/kg, p.o. dose; assay type: ADME, organism-based; set-up: dose 100 mg/kg, route oral; settings: in vivo, po; how it was run: as §2
[15] = The half life value in female wistar rat at 100 mg/kg, p.o. dose; assay type: ADME, organism-based; set-up: dose 100 mg/kg, route oral; settings: in vivo, po; how it was run: as §2
Mus musculus [16] = assay: The compound was tested for percent reduction in plasma glucose after 6 days of treatment at 30 mg/kg/day in mice; assay type: functional; how it was run: as §3
Mus musculus [17] = assay: The compound was tested for percent reduction in plasma triglyceride after 6 days of treatment at a dose of 100 mg/kg/day (oral gavage) in mice; assay type: functional; how it was run: as §3
Mus musculus [18] = assay: The compound was tested for percent reduction in plasma glucose after 6 days of treatment at a dose of 100 mg/kg/day (oral gavage) in mice; assay type: functional; how it was run: as §3
Mus musculus [19] = assay: The compound was tested for percent reduction in plasma triglyceride after 6 days of treatment at a dose of 200 mg/kg/day (oral gavage) in mice; assay type: functional; how it was run: as §3
Mus musculus [20] = assay: The compound was tested for percent reduction in plasma glucose after 6 days of treatment at a dose of 200 mg/kg/day (oral gavage) in mice; assay type: functional; how it was run: as §3
Rattus norvegicus [21] = assay: as §1; assay type: ADME, organism-based; set-up: time infinity, dose 100 mg/kg, route oral; settings: in vivo, po; how it was run: as §2
Rattus norvegicus [22] = assay: as §4; assay type: ADME, organism-based; set-up: dose 100 mg/kg, route oral; settings: in vivo, po; how it was run: as §2
Mus musculus [23] = assay: The compound was tested for percent reduction in plasma triglyceride after 6 days of treatment at 100 mg/kg/day in mice; assay type: functional; how it was run: as §3
Mus musculus [24] = assay: The compound was tested for percent reduction in plasma triglyceride after 6 days of treatment at 30 mg/kg/day in mice; assay type: functional; how it was run: as §3
Mus musculus [25] = assay: The compound was tested for percent reduction in plasma triglyceride after 6 days of treatment at 30 mg/kg/day; assay type: functional; how it was run: as §3
Mus musculus [26] = assay: The compounds(3:7) were tested for percent reduction in plasma glucose after 6 days of treatment at 200 mg/kg/day(oral gavage) in mice; assay type: functional; how it was run: as §3
Mus musculus [27] = assay: The compounds(21:4) were tested for percent reduction in plasma glucose after 6 days of treatment at 200 mg/kg/day(oral gavage) in mice; assay type: functional; how it was run: as §3
Rattus norvegicus [28] = assay: The AUC(0-t)value in female wistar rat at 100 mg/kg, p.o. dose […]; assay type: ADME, organism-based; set-up: dose 100 mg/kg, route oral; settings: in vivo, po

For `Cc1c(C)c2c(c(C)c1OCc1ccccc1)CCC(C)(COc1ccc(CC3SC(=O)NC3=O)cc1)O2` (configuration not stated), the Fold activation [1] was 1.79, the AUC (Rattus norvegicus [2]) was 29.76 and the k el [3] was 2.22e-05 s⁻¹. It also gave an AUC (Rattus norvegicus [4]) of 21.02 µg/h/mL, a Reduction (Mus musculus [5]) of 64% and a Cmax [6] of 2170 ng/mL. It also gave a half-life [7] of 5.78 h, an AUC (Rattus norvegicus [8]) of 15.83 and an AUC (Rattus norvegicus [9]) of 14.26 µg/h/mL. The Cmax [10] was 1830 ng/mL, the Tmax [11] was 3.33 h and the Reduction (Mus musculus [12]) was 34%. It also gave a Tmax [13] of 4.33 h, a k el [14] of 3.33e-05 s⁻¹ and a half-life [15] of 9.27 h.
`Cc1c(C)c2c(c(C)c1OCc1ccccc1)CCC(C)(CN1CCC[C@H]1COc1ccc(CC3SC(=O)NC3=O)cc1)O2.Cl` (some centres not stated) showed a Reduction (Mus musculus [16]) of 12%.
With `Cc1c(C)c2c(c(C)c1OCc1ccccc1)CCC(C)(COc1ccc(/C=C3\SC(=O)NC3=O)cc1)O2` (configuration not stated) the Fold activation [1] was 0.67, the Reduction (Mus musculus [17]) was 38% and the AUC (Rattus norvegicus [2]) was 18.5. For the same compound, the k el [3] was 1.94e-05 s⁻¹, the AUC (Rattus norvegicus [8]) was 14.4 and the Reduction (Mus musculus [18]) was 39%. It also gave a Cmax [10] of 1090 ng/mL, a Tmax [11] of 4.33 h and a half-life [15] of 10.4 h.
`Cc1c(C)c2c(c(C)c1O)CCC(C)(COc1ccc(CC3SC(=O)NC3=O)cc1)O2` (configuration not stated) [TROGLITAZONE] gave an AUC (Rattus norvegicus [4]) of 5.68 µg/h/mL, a Reduction (Mus musculus [5]) of 26% and a Cmax [6] of 770 ng/mL. The half-life [7] was 3.9 h, the Reduction (Mus musculus [19]) was 50% and the Reduction (Mus musculus [20]) was 24%. For the same compound, the AUC (Rattus norvegicus [9]) was 5.09 µg/h/mL, the Tmax [13] was 2 h and the k el [14] was 5.28e-05 s⁻¹.
`Cc1c(C)c2c(c(C)c1OCc1ccccc1)CCC(C)(CN(C)CCOc1ccc(/C=C3\SC(=O)NC3=O)cc1)O2` (configuration not stated) gave a k el [3] of 4.17e-05 s⁻¹, a Reduction (Mus musculus [20]) of 45% and an AUC (Rattus norvegicus [21]) of 34.49 µg/h/mL. For the same compound, the Cmax [10] was 4120 ng/mL, the Tmax [11] was 3.25 h and the AUC (Rattus norvegicus [22]) was 27.47 µg/h/mL. For the same compound, the half-life [15] was 4.87 h.
`Cc1c(C)c2c(c(C)c1O)CCC(C)(CN1CCC[C@H]1COc1ccc(/C=C3\SC(=O)NC3=O)cc1)O2` (some centres not stated) gave a Reduction (Mus musculus [23]) of 36% and a Reduction (Mus musculus [18]) of 37%.
`Cc1c(C)c2c(c(C)c1OCc1ccccc1)CCC(C)(CN1CCC[C@H]1COc1ccc(CC3SC(=O)[N-]C3=O)cc1)O2.[Na+]` (some centres not stated) gave a Reduction (Mus musculus [16]) of 36% and a Reduction (Mus musculus [24]) of 66%.
With `Cc1c(C)c2c(c(C)c1O)CCC(C)(COc1ccc(/C=C3\SC(=O)NC3=O)cc1)O2` (configuration not stated) the Fold activation [1] was 0.58, the Reduction (Mus musculus [17]) was 26% and the AUC (Rattus norvegicus [2]) was 3.12. It also gave a k el [3] of 6.94e-05 s⁻¹, an AUC (Rattus norvegicus [8]) of 2.44 and a Reduction (Mus musculus [18]) of 62%. For the same compound, the Cmax [10] was 680 ng/mL, the Tmax [11] was 1.75 h and the half-life [15] was 2.82 h.
Work on `Cc1c(C)c2c(c(C)c1OCc1ccccc1)CCC(C)(CN1CCC[C@H]1COc1ccc(CC3SC(=O)NC3=O)cc1)O2` (some centres not stated) yielded a Reduction (Mus musculus [18]) of 26% and a Reduction (Mus musculus [16]) of 23%.
`Cc1c(C)c2c(c(C)c1OCc1ccccc1)CCC(C)(CN1CCC[C@H]1COc1ccc(/C=C3\SC(=O)NC3=O)cc1)O2` (some centres not stated) showed a Reduction (Mus musculus [18]) of 68%, a Reduction (Mus musculus [25]) of 26% and a Reduction (Mus musculus [16]) of 41%.
With `Cc1c(C)c2c(c(C)c1OCc1ccccc1)CCC(C)(CN1CCC[C@@H](Oc3ccc(/C=C4\SC(=O)NC4=O)cc3)C1)O2.Cc1c(C)c2c(c(C)c1OCc1ccccc1)CCC(C)(CN1CCC[C@H]1COc1ccc(/C=C3\SC(=O)NC3=O)cc1)O2` (some centres not stated) the Reduction (Mus musculus [26]) was 53% and the Reduction (Mus musculus [27]) was 52%.
With `Cc1c(C)c2c(c(C)c1OCc1ccccc1)CCC(C)(CN1CCC[C@H]1COc1ccc(/C=C3\SC(=O)[N-]C3=O)cc1)O2.[Na+]` (some centres not stated) the Reduction (Mus musculus [16]) was 8% and the Reduction (Mus musculus [24]) was 58%.
With `Cc1c(C)c2c(c(C)c1O)CCC(C)(CN(C)CCOc1ccc(/C=C3\SC(=O)NC3=O)cc1)O2` (configuration not stated) the k el [3] was 0.000106 s⁻¹, the AUC (Rattus norvegicus [28]) was 44.2 µg/h/mL and the Reduction (Mus musculus [20]) was 36%. For the same compound, the AUC (Rattus norvegicus [21]) was 44.94 µg/h/mL, the Cmax [10] was 9920 ng/mL and the Tmax [11] was 1.38 h.
With `Cc1c(C)c2c(c(C)c1OCc1ccccc1)CCC(C)(CN1CCC[C@@H](Oc3ccc(/C=C4\SC(=O)NC4=O)cc3)C1)O2` (some centres not stated) the Reduction (Mus musculus [23]) was 24% and the Reduction (Mus musculus [18]) was 5%.
`Cc1c(C)c2c(c(C)c1O)CCC(C)(CN(C)CCOc1ccc(CC3SC(=O)NC3=O)cc1)O2` (configuration not stated) gave a Reduction (Mus musculus [20]) of 3%.
